Measured values: ChEMBL document CHEMBL1806372, “Cytotoxic ring A-modified steroid analogues derived from Grundmann's ketone” (Eur J Med Chem, 2011)

Legend:
Assay type in all cases: functional
DU-145 = experiment: Cytotoxicity against human DU145 cells after 48 hrs by sulforhodamine B assay; settings: DU-145, 48 h, read-out: LC50 (the source's name)
Method in brief: (§1)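 NCI 60 human tumour cell line panel run to the NCI protocol. GI50, TGI and LC50 come from log concentration vs % growth inhibition curves for each cell line. Lines insensitive at the top concentration are reported with ">".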

T47D = experiment: Cytotoxicity against human T47D cells after 48 hrs by sulforhodamine B assay; settings: read-out: LC50 (the source's name)
MDA-MB-468 = experiment: Growth inhibition of human MDA-MB-468 cells after 48 hrs by sulforhodamine B assay; settings: MDA-MB-468, 48 h
Method in brief: (§2)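 GI50, TGI and LC50 were derived from log concentration versus % growth inhibition curves for each cell line. GI50 is the concentration giving a 50% decrease in net cell growth. Insensitive lines are reported as greater than the highest concentration.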

SNB-19 [1] = experiment: Growth inhibition of human SNB19 cells after 48 hrs by sulforhodamine B assay; settings: SNB-19, 48 h
Method in brief: (§3)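 NCI 60-cell panel five-dose assay. GI50, TGI and LC50 are derived from log concentration versus % growth inhibition curves. Cell lines insensitive at the top concentration are given a ">" prefix.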

NCI-H23 = experiment: Cytotoxicity against human NCI-H23 cells after 48 hrs by sulforhodamine B assay; settings: NCI-H23, 48 h, read-out: LC50 (the source's name); method in brief: as §1
OVCAR-4 = experiment: Growth inhibition of human OVCAR4 cells after 48 hrs by sulforhodamine B assay; settings: OVCAR-4, 48 h; method in brief: as §2
SF-539 = experiment: Growth inhibition of human SF539 cells after 48 hrs by sulforhodamine B assay; settings: SF-539, 48 h; method in brief: as §2
HL-60(TB) = experiment: Cytotoxicity against human HL-60(TB) cells after 48 hrs by sulforhodamine B assay; settings: HL-60, 48 h, read-out: LC50 (the source's name); method in brief: as §1
EKVX = experiment: Cytotoxicity against human EKVX cells after 48 hrs by sulforhodamine B assay; settings: read-out: LC50 (the source's name); method in brief: as §1
UO-31 = experiment: Growth inhibition of human UO31 cells after 48 hrs by sulforhodamine B assay; settings: UO-31, 48 h; method in brief: as §3
LOX IMVI = experiment: Cytotoxicity against human LOXIMVI cells after 48 hrs by sulforhodamine B assay; settings: read-out: LC50 (the source's name); method in brief: as §1
OVCAR-8 = experiment: Cytotoxicity against human OVCAR8 cells after 48 hrs by sulforhodamine B assay; settings: OVCAR-8, 48 h, read-out: LC50 (the source's name); method in brief: as §1
CAKI-1 = experiment: Growth inhibition of human Caki1 cells after 48 hrs by sulforhodamine B assay; settings: CAKI-1, 48 h
Method in brief: (§4)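 From log concentration versus % growth curves, GI50 (50% decrease in net growth), TGI (total growth inhibition) and LC50 (net 50% loss of initial cells) are derived for each line.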

A549 [2] = experiment: Growth inhibition of human A549 cells after 48 hrs by sulforhodamine B assay; settings: A549, 48 h; method in brief: as §4
HOP-62 = experiment: Growth inhibition of human HOP62 cells after 48 hrs by sulforhodamine B assay; settings: HOP-62, 48 h; method in brief: as §4
UACC-257 = experiment: Growth inhibition of human UACC257 cells after 48 hrs by sulforhodamine B assay; settings: UACC-257, 48 h; method in brief: as §3
HCT-15 = experiment: Cytotoxicity against human HCT15 cells after 48 hrs by sulforhodamine B assay; settings: HCT-15, 48 h, read-out: LC50 (the source's name); method in brief: as §1
NCI-H460 [3] = experiment: Cytotoxicity against human NCI-H460 cells after 48 hrs by sulforhodamine B assay; settings: NCI-H460, 48 h, read-out: LC50 (the source's name); method in brief: as §1
HCT-116 = experiment: Growth inhibition of human HCT116 cells after 48 hrs by sulforhodamine B assay; settings: HCT-116, 48 h; method in brief: as §4
SK-MEL-5 = experiment: Growth inhibition of human SK-MEL-5 cells after 48 hrs by sulforhodamine B assay; settings: SK-MEL-5, 48 h; method in brief: as §2
COLO 205 = experiment: Cytotoxicity against human COLO205 cells after 48 hrs by sulforhodamine B assay; settings: COLO 205, 48 h, read-out: LC50 (the source's name); method in brief: as §1
A549 [4] = experiment: Cytotoxicity against human A549 cells after 48 hrs by sulforhodamine B assay; settings: A549, 48 h, read-out: LC50 (the source's name); method in brief: as §1
SNB-19 [5] = experiment: Cytotoxicity against human SNB19 cells after 48 hrs by sulforhodamine B assay; settings: SNB-19, 48 h, read-out: LC50 (the source's name); method in brief: as §1
TK-10 = experiment: Growth inhibition of human TK10 cells after 48 hrs by sulforhodamine B assay; settings: TK-10, 48 h; method in brief: as §3
KM12 [6] = experiment: Cytotoxicity against human KM12 cells after 48 hrs by sulforhodamine B assay; settings: KM12, 48 h, read-out: LC50 (the source's name); method in brief: as §1
CCRF-CEM = experiment: Growth inhibition of human CCRF-CEM cells after 48 hrs by sulforhodamine B assay; method in brief: as §4
KM12 [7] = experiment: Growth inhibition of human KM12 cells after 48 hrs by sulforhodamine B assay; settings: KM12, 48 h; method in brief: as §4
SF-268 = experiment: Growth inhibition of human SF268 cells after 48 hrs by sulforhodamine B assay; settings: SF-268, 48 h; method in brief: as §2
786-0 = experiment: Growth inhibition of human 786-0 cells after 48 hrs by sulforhodamine B assay; settings: 786-0, 48 h; method in brief: as §4
SR = experiment: Growth inhibition of human SR cells after 48 hrs by sulforhodamine B assay; method in brief: as §3
SF-295 = experiment: Cytotoxicity against human SF295 cells after 48 hrs by sulforhodamine B assay; settings: SF-295, 48 h, read-out: LC50 (the source's name); method in brief: as §1
NCI-H460 [8] = experiment: Growth inhibition of human NCI-H460 cells after 48 hrs by sulforhodamine B assay; settings: NCI-H460, 48 h; method in brief: as §2
OVCAR-5 = experiment: Cytotoxicity against human OVCAR5 cells after 48 hrs by sulforhodamine B assay; settings: OVCAR-5, 48 h, read-out: LC50 (the source's name); method in brief: as §1
SN12C = experiment: Growth inhibition of human SN12C cells after 48 hrs by sulforhodamine B assay; method in brief: as §3
K562 = experiment: Growth inhibition of human K562 cells after 48 hrs by sulforhodamine B assay; settings: K562, 48 h; method in brief: as §4
UACC-62 = experiment: Cytotoxicity against human UACC62 cells after 48 hrs by sulforhodamine B assay; settings: UACC-62, 48 h, read-out: LC50 (the source's name)

Work on `CC(C)CCC[C@@H](C)[C@H]1CC[C@H]2C3=CCn4c(=O)ccc(=O)n4[C@@H]3CC[C@]12C` yielded a CC50 (DU-145) of 4890 nM, a CC50 (T47D) of 6290 nM and a GI50 (MDA-MB-468) of 628 nM. The TGI (MDA-MB-468) was 2560 nM, the GI50 (SNB-19 [1]) was 1520 nM and the TGI (SNB-19 [1]) was 3020 nM. It also gave a CC50 (NCI-H23) of 9000 nM, a GI50 (OVCAR-4) of 686 nM and a TGI (OVCAR-4) of 2110 nM. The GI50 (SF-539) was 1470 nM, the TGI (SF-539) was 2890 nM and the CC50 (HL-60(TB)) was greater than 100000 nM. It also gave a CC50 (EKVX) of 7330 nM, a GI50 (UO-31) of 237 nM and a TGI (UO-31) of 1150 nM. The CC50 (LOX IMVI) was 3520 nM, the CC50 (OVCAR-8) was greater than 100000 nM and the GI50 (CAKI-1) was 179 nM. The TGI (CAKI-1) was 577 nM, the GI50 (A549 [2]) was 325 nM and the TGI (A549 [2]) was 1240 nM. For the same compound, the GI50 (HOP-62) was 1330 nM, the TGI (HOP-62) was 2670 nM and the GI50 (UACC-257) was 433 nM. The TGI (UACC-257) was 1550 nM, the CC50 (HCT-15) was greater than 100000 nM and the CC50 (NCI-H460 [3]) was 5730 nM. For the same compound, the GI50 (HCT-116) was 142 nM, the TGI (HCT-116) was 291 nM and the GI50 (SK-MEL-5) was 563 nM. The TGI (SK-MEL-5) was 1830 nM, the CC50 (COLO 205) was 2360 nM and the CC50 (A549 [4]) was 4040 nM. It also gave a CC50 (SNB-19 [5]) of 6010 nM, a GI50 (TK-10) of 356 nM and a TGI (TK-10) of 1260 nM. The CC50 (KM12 [6]) was 4440 nM, the GI50 (CCRF-CEM) was 360 nM and the TGI (CCRF-CEM) was greater than 100000 nM. It also gave a GI50 (KM12 [7]) of 443 nM, a TGI (KM12 [7]) of 1510 nM and a GI50 (SF-268) of 1460 nM. It also gave a TGI (SF-268) of 2880 nM, a GI50 (786-0) of 713 nM and a TGI (786-0) of 1950 nM. For the same compound, the GI50 (SR) was 137 nM, the TGI (SR) was 758 nM and the CC50 (SF-295) was 3760 nM. The GI50 (NCI-H460 [8]) was 739 nM, the TGI (NCI-H460 [8]) was 2250 nM and the CC50 (OVCAR-5) was 7840 nM. The GI50 (SN12C) was 388 nM, the TGI (SN12C) was 1690 nM and the GI50 (K562) was 309 nM. The TGI (K562) was 2020 nM and the CC50 (UACC-62) was 5450 nM.
In the case of `CC(C)CCC[C@@H](C)[C@H]1CC[C@H]2C3=CC[C@@H]4C(=O)C=CC(=O)[C@@H]4[C@@H]3CC[C@]12C`, the CC50 (DU-145) is reported as greater than 100000 nM, the CC50 (T47D) is reported as greater than 100000 nM and the GI50 (MDA-MB-468) is reported as 215 nM. The TGI (MDA-MB-468) was 462 nM, the GI50 (SNB-19 [1]) was 654 nM and the TGI (SNB-19 [1]) was greater than 100000 nM. For the same compound, the CC50 (NCI-H23) was greater than 100000 nM, the GI50 (OVCAR-4) was 159 nM and the TGI (OVCAR-4) was 498 nM. The GI50 (SF-539) was 478 nM, the CC50 (HL-60(TB)) was greater than 100000 nM and the CC50 (EKVX) was greater than 100000 nM. For the same compound, the GI50 (UO-31) was 72 nM, the TGI (UO-31) was 359 nM and the CC50 (LOX IMVI) was greater than 4100 nM. It also gave a CC50 (OVCAR-8) greater than 8120 nM, a GI50 (CAKI-1) of 279 nM and a TGI (CAKI-1) of 633 nM. The GI50 (A549 [2]) was 58 nM, the TGI (A549 [2]) was 780 nM and the GI50 (HOP-62) was 630 nM. The TGI (HOP-62) was greater than 100000 nM, the GI50 (UACC-257) was 230 nM and the TGI (UACC-257) was 610 nM. For the same compound, the CC50 (HCT-15) was greater than 100000 nM, the CC50 (NCI-H460 [3]) was greater than 100000 nM and the GI50 (HCT-116) was 55 nM. The TGI (HCT-116) was 1030 nM, the GI50 (SK-MEL-5) was 309 nM and the TGI (SK-MEL-5) was 1000 nM. It also gave a CC50 (COLO 205) greater than 536 nM, a CC50 (A549 [4]) greater than 100000 nM and a CC50 (SNB-19 [5]) greater than 100000 nM. It also gave a GI50 (TK-10) of 2650 nM, a TGI (TK-10) greater than 100000 nM and a CC50 (KM12 [6]) greater than 100000 nM. For the same compound, the GI50 (CCRF-CEM) was 189 nM, the TGI (CCRF-CEM) was greater than 100000 nM and the GI50 (KM12 [7]) was 338 nM. For the same compound, the TGI (KM12 [7]) was greater than 100000 nM, the GI50 (SF-268) was 566 nM and the TGI (SF-268) was greater than 100000 nM. It also gave a GI50 (786-0) of 311 nM, a TGI (786-0) of 1500 nM and a GI50 (SR) of 207 nM. For the same compound, the TGI (SR) was greater than 100000 nM, the CC50 (SF-295) was greater than 100000 nM and the GI50 (NCI-H460 [8]) was 333 nM. The TGI (NCI-H460 [8]) was 5590 nM, the CC50 (OVCAR-5) was greater than 100000 nM and the GI50 (SN12C) was 269 nM. For the same compound, the TGI (SN12C) was greater than 100000 nM, the GI50 (K562) was 249 nM and the TGI (K562) was greater than 100000 nM. The CC50 (UACC-62) was greater than 100000 nM.
